According to ChEMBL document CHEMBL4689842, “EUbOPEN Chemogenomics Library wave 1” (2021):

Test system: U2OS
Experiment: Multiplex assay against U2OS
Type: toxicity, cell-based
Details: human
In short: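 Live cells carried four stains from seeding: Hoechst33342, BioTracker Green Microtubule Cytoskeleton Dye, MitoTracker Red and Annexin V Alexa Fluor 680. They were imaged on a CQ1 microscope at 37°C and 5% CO2 after compound addition. Using CellPathfinder machine-learning gating, cells were split into Hoechst high-intensity objects or normal cells, normal cells into healthy, pyknosed or fragmented nuclei, and pyknosed cells into mitotic or apoptotic; tubulin, mitochondrial-mass and membrane-permeability phenotypes are per cents of healthy-nucleus cells.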

[1] = 12 h, 0 µM, compound concentration 0 uM, replicate 1
[2] = 12 h, 0 µM, compound concentration 0 uM, replicate 2
[3] = 12 h, 1 µM, compound concentration 1 uM, replicate 1
[4] = 12 h, 1 µM, compound concentration 1 uM, replicate 2
[5] = 24 h, 0 µM, compound concentration 0 uM, replicate 1
[6] = 24 h, 0 µM, compound concentration 0 uM, replicate 2
[7] = 24 h, 1 µM, compound concentration 1 uM, replicate 1
[8] = 24 h, 1 µM, compound concentration 1 uM, replicate 2

CCNc1cc(N[C@H]2CC[C@H](O)CC2)nc(Nc2ccc3c(ccn3Cc3ccccc3)c2)n1
Population Apoptotic (%) [1]: 37%
Population Fragmented Nuclei (%) [1]: 14%
Population Healthy Nuclei (%) [1]: 59%
Population Hoechst High Intensity Objects (%) [1]: 6%
Population Membrane Permeable-Phenotype (%) [1]: 39%
Population Mitochondria Different-Phenotype (%) [1]: 98%
Population Mitotic Cells (%) [1]: 62%
Population Normal (%) [1]: 93%
Population Pyknosed Nuclei (%) [1]: 25%
Population Tubulin-Different-Phenotype (%) [1]: 100%
Total Cell Count [1]: 243
Population Apoptotic (%) [2]: 62%
Population Fragmented Nuclei (%) [2]: 20%
Population Healthy Nuclei (%) [2]: 57%
Population Hoechst High Intensity Objects (%) [2]: 7%
Population Membrane Permeable-Phenotype (%) [2]: 69%
Population Mitochondria Different-Phenotype (%) [2]: 100%
Population Mitotic Cells (%) [2]: 37%
Population Normal (%) [2]: 92%
Population Pyknosed Nuclei (%) [2]: 22%
Total Cell Count [2]: 117
Population Apoptotic (%) [3]: 64%
Population Fragmented Nuclei (%) [3]: 4%
Population Healthy Nuclei (%) [3]: 81%
Population Hoechst High Intensity Objects (%) [3]: 1%
Population Membrane Permeable-Phenotype (%) [3]: 33%
Population Mitochondria Different-Phenotype (%) [3]: 30%
Population Mitotic Cells (%) [3]: 35%
Population Normal (%) [3]: 98%
Population Pyknosed Nuclei (%) [3]: 13%
Population Tubulin-Different-Phenotype (%) [3]: 88%
Total Cell Count [3]: 129
Population Apoptotic (%) [4]: 42%
Population Fragmented Nuclei (%) [4]: 11%
Population Healthy Nuclei (%) [4]: 75%
Population Hoechst High Intensity Objects (%) [4]: 11%
Population Membrane Permeable-Phenotype (%) [4]: 18%
Population Mitochondria Different-Phenotype (%) [4]: 55%
Population Mitotic Cells (%) [4]: 57%
Population Normal (%) [4]: 88%
Population Tubulin-Different-Phenotype (%) [4]: 76%
Total Cell Count [4]: 120
Population Apoptotic (%) [5]: 65%
Population Fragmented Nuclei (%) [5]: 14%
Population Healthy Nuclei (%) [5]: 46%
Population Hoechst High Intensity Objects (%) [5]: 4%
Population Membrane Permeable-Phenotype (%) [5]: 83%
Population Mitotic Cells (%) [5]: 34%
Population Normal (%) [5]: 95%
Population Pyknosed Nuclei (%) [5]: 39%
Population Tubulin-Different-Phenotype (%) [5]: 99%
Total Cell Count [5]: 273
Population Apoptotic (%) [6]: 71%
Population Fragmented Nuclei (%) [6]: 23%
Population Healthy Nuclei (%) [6]: 47%
Population Hoechst High Intensity Objects (%) [6]: 10%
Population Membrane Permeable-Phenotype (%) [6]: 92%
Population Mitochondria Different-Phenotype (%) [6]: 100%
Population Mitotic Cells (%) [6]: 28%
Population Normal (%) [6]: 89%
Population Pyknosed Nuclei (%) [6]: 29%
Population Tubulin-Different-Phenotype (%) [6]: 100%
Total Cell Count [6]: 121
Population Apoptotic (%) [7]: 33%
Population Fragmented Nuclei (%) [7]: 9%
Population Healthy Nuclei (%) [7]: 77%
Population Hoechst High Intensity Objects (%) [7]: 2%
Population Membrane Permeable-Phenotype (%) [7]: 22%
Population Mitochondria Different-Phenotype (%) [7]: 42%
Population Mitotic Cells (%) [7]: 66%
Population Normal (%) [7]: 97%
Population Pyknosed Nuclei (%) [7]: 12%
Population Tubulin-Different-Phenotype (%) [7]: 69%
Total Cell Count [7]: 167
Population Apoptotic (%) [8]: 70%
Population Fragmented Nuclei (%) [8]: 14%
Population Healthy Nuclei (%) [8]: 71%
Population Hoechst High Intensity Objects (%) [8]: 9%
Population Membrane Permeable-Phenotype (%) [8]: 23%
Population Mitochondria Different-Phenotype (%) [8]: 53%
Population Mitotic Cells (%) [8]: 29%
Population Normal (%) [8]: 90%
Population Pyknosed Nuclei (%) [8]: 14%
Population Tubulin-Different-Phenotype (%) [8]: 65%
Total Cell Count [8]: 132
